ChEMBL document CHEMBL1806486, “Discovery and evaluation of 3-phenyl-1H-5-pyrazolylamine-based derivatives as potent, selective and efficacious inhibitors of FMS-like tyrosine kinase-3 (FLT3)” (Bioorg Med Chem, 2011)
Activity calls are given as the source filed them. The calls are words filed in the database; no cut-off is given here.

Columns and labels:
[1] = target: Vascular endothelial growth factor receptor 1 (Homo sapiens, UniProt P17948); assay: Inhibition of recombinant GST-tagged VEGFR1 expressed in Sf9 insect cells after 120 mins by Kinase-Glo assay
Summary of the method: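 GST-VEGFR1 (R781–I1338) or GST-VEGFR2 (V789–V1356) kinase domain, 50–100 ng, from Sf9 cells. Read-out was Kinase-Glo Plus luminescence.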

[2] = target: T1, Receptor-type tyrosine-protein kinase FLT3 (Homo sapiens, UniProt P36888); assay: Inhibition of GST-tagged FLT3 expressing wild type kinase domain expressed in Sf9 insect cells after 4 hrs by Kinase-Glo assay
T1 sequence (P36888 whole entry): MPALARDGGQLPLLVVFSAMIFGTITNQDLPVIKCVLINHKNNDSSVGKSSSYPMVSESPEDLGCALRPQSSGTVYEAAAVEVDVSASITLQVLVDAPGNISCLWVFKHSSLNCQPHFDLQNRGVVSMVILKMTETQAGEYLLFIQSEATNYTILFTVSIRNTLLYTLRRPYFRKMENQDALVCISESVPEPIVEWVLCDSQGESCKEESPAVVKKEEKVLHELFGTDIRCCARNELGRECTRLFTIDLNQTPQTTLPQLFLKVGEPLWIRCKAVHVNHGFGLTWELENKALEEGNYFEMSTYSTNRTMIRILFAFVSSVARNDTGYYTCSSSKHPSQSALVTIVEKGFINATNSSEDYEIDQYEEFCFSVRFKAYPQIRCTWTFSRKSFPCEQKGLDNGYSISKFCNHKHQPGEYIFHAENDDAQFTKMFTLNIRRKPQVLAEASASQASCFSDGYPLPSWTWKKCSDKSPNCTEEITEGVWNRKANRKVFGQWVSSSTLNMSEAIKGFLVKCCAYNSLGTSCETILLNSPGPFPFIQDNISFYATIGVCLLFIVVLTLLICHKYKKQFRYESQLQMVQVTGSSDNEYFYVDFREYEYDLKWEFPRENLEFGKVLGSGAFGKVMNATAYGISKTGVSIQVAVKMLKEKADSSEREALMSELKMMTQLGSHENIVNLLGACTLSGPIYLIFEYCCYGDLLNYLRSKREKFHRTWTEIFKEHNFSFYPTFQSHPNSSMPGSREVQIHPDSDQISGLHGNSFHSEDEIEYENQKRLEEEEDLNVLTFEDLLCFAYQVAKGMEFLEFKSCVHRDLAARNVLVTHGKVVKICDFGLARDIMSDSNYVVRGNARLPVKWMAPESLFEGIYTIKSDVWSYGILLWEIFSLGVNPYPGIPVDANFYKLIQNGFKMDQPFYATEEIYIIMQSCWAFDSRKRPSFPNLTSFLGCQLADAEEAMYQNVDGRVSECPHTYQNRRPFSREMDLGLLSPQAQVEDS

[3] = target: Proto-oncogene tyrosine-protein kinase receptor Ret (Homo sapiens) (UniProt P07949); assay: Inhibition of RET at 0.1 uM
MV4-11 [4] = assay: Antiproliferation activity against FLT3/ITD harboring human MV4-11 cells after 72 hrs by MTS method; assay type: functional; settings: MV4-11, 72 h
K562 = assay: Antiproliferation activity against human K562 cells expressing wild type BCR/ABL after 72 hrs by MTS method; assay type: functional; settings: K562, 72 h
MV4-11 [5] = assay: Antitumor activity against human MV4-11 cells xenografted in athymic nu/nu nude mouse assessed as inhibition of tumor growth at 50 mg/kg, iv qd for 1 to 5 and 8 to 12 days; assay type: functional, organism-based; set-up: dose 50 mg/kg
Summary of the method: (§1)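 Nude nu/nu mice (9 weeks old) received 1 × 10^6 MV4;11 cells s.c. in the left flank. Treatment began at a mean tumor volume of about 500 mm3, with n = 8 per group. Dosing was iv once daily at 10, 25 or 50 mg/kg on days 1–5 and 8–12, in DMSO/Cremophor/saline vehicle, with vehicle controls. Tumor volume was measured by caliper as (width × length²)/2.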

MV4-11 [6] = assay: Antitumor activity against human MV4-11 cells xenografted in athymic nu/nu nude mouse assessed as tumor regrowth at 50 mg/kg, iv qd for 1 to 5 and 8 to 12 days measured after 20 days; assay type: functional, organism-based; set-up: dose 50 mg/kg; summary of the method: as §1
Mus musculus [7] = assay: Toxicity in athymic nu/nu nude mouse harboring xenografted huma MOLM13 cells assessed as reduction of body weight at 50 mg/kg, iv for continuous 5 days; assay type: organism-based, MOLM-13; set-up: dose 50 mg/kg, route intravenous; scale not given: the % may be the effect or the level left; settings: in vivo, 120 h
Mus musculus [8] = assay: Toxicity in normal mouse assessed as reduction of body weight at 50 mg/kg, iv for continuous 5 days; settings: in vivo, 120 h

Proto-oncogene tyrosine-protein kinase receptor Ret (Homo sapiens), sequence (P07949 whole entry): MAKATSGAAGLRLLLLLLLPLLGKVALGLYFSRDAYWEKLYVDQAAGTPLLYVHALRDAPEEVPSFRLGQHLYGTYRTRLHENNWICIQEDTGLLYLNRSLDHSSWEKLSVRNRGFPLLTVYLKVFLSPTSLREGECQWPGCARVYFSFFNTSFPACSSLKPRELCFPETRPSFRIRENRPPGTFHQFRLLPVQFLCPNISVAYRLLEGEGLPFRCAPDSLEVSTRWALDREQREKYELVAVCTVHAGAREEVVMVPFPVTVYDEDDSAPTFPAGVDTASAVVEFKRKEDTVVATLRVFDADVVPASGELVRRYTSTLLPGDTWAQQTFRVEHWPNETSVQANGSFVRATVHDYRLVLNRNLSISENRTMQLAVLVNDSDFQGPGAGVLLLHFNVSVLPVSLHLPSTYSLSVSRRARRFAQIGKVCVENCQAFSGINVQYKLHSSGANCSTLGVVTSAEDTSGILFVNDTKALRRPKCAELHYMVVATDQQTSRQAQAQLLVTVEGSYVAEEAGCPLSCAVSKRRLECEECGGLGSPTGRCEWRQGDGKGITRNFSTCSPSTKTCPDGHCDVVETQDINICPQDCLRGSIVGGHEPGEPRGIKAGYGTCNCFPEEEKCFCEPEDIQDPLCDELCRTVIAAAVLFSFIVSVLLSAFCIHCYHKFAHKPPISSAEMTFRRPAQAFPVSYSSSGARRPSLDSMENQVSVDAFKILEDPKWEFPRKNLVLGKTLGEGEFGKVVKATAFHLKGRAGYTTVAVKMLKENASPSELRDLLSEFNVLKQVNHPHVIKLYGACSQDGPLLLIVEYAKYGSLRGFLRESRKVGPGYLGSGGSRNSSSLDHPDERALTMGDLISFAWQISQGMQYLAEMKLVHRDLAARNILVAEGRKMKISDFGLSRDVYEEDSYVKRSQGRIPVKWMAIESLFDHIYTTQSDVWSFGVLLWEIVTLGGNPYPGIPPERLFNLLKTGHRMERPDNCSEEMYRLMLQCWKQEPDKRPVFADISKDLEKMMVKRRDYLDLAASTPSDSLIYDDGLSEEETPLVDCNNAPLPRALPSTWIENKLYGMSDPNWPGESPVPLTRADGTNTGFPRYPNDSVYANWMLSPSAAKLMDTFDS
Vascular endothelial growth factor receptor 1, sequence (P17948 whole entry, the tested form may be a part): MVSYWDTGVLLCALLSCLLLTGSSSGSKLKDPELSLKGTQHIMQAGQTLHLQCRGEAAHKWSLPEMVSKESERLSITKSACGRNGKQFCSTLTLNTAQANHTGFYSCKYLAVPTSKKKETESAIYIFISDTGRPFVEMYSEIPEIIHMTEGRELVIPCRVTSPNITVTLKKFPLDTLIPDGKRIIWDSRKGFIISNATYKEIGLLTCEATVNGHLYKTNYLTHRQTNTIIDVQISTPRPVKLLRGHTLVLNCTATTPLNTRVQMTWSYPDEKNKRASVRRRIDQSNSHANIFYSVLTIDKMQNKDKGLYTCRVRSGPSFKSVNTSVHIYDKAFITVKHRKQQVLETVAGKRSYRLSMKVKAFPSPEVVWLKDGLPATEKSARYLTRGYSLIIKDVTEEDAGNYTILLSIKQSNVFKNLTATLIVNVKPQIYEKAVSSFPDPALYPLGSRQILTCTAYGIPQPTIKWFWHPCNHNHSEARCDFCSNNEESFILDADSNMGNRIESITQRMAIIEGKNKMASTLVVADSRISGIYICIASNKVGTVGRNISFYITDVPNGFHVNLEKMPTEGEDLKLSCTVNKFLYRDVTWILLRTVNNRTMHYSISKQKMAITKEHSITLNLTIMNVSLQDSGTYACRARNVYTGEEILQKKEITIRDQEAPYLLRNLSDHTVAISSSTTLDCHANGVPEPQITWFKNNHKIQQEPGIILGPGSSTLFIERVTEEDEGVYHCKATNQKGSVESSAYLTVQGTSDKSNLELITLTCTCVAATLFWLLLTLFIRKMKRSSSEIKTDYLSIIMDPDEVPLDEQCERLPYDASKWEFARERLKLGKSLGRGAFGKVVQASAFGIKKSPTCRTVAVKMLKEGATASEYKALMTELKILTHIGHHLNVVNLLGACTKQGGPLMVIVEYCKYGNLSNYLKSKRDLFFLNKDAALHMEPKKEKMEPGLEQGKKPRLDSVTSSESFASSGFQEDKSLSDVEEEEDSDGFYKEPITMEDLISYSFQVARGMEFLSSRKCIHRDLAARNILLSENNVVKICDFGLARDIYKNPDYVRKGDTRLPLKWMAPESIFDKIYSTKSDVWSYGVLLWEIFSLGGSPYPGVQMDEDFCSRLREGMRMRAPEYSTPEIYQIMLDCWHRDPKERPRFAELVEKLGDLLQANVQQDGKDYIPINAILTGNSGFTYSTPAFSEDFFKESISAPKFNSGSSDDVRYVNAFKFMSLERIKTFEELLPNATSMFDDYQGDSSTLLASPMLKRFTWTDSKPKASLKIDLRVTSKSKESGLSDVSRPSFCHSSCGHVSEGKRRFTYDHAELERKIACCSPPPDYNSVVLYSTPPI

IC50 [1]: 310 nM
IC50 [2]: 6 nM
inhibition [3]: 71%
GI50 (MV4-11 [4]): 27 nM
GI50 (K562): > 10000 nM
Structure (SMILES): Cc1nc(Nc2cc(-c3cccc(NS(=O)(=O)c4ccccc4)c3)n[nH]2)cc(N2CCN(C)CC2)n1
Activity (MV4-11 [5]): Active
Activity (MV4-11 [6]): inactive
Activity (Mus musculus [7]): < 3%
Activity (Mus musculus [8]): Non-toxic
